Laboratory results from paper PMC6519384 (Andrology, 2018).

Assays:
[1] = Single oral dose of 200 mg DMAU in healthy men; assay type: in vivo, human; settings: oral 200 mg DMAU
Procedure, shortened: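 Fifteen healthy men took 200 mg DMAU orally after a meal, in castor oil/benzyl benzoate or as capsule powder. Ten blood draws over 24 h went into plain tubes (kept at RT) and NaF‑containing tubes (4 °C), each held 30 min before centrifugation. DMA and DMAU were measured by LC‑MS/MS. The plain minus NaF‑EDTA DMA difference was regressed on average DMAU, split at 10 ng/mL.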

blood esterases = experiment: Ex vivo addition of DMAU to blood in different blood collection tubes; assay type: in vitro ADME, human; settings: for Reduction of conversion of DMAU to DMA in NaF tubes: NaF 15 mg/mL blood; for Reduction of conversion of DMAU to DMA in NaF tubes / DMA level: 60 min at RT; for DMA level: plain tube
Procedure, shortened: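 Freshly drawn venous whole blood from healthy men is split into 2 mL aliquots in plain or esterase-inhibitor tubes, in duplicate. DMAU in methanol is added to 125–1000 ng/mL and held 30 or 60 min at 4 °C or 60 min at 23 °C before centrifugation. DMA is extracted twice with MTBE/hexane (50:50) and run by LC‑MS/MS. Duplicates are averaged and results given as % difference vs plain tube under the same conditions.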

[2] = DMAU added to serum with increasing NaF, DMA measured; assay type: in vitro ADME, human; settings: Table S1, Experiment 3
[3] = DMAU 300 ng/mL, K2EDTA (1.8 mg/mL) tube, 30 min 4 °C
[4] = DMAU 300 ng/mL, K2EDTA (1.8 mg/mL) tube, 60 min 4 °C
[5] = DMAU 300 ng/mL, K2EDTA (1.8 mg/mL) tube, 60 min RT
[6] = DMAU 300 ng/mL, NaF (1.5 mg/mL) + Na2EDTA (3 mg/mL) tube, 30 min 4 °C
[7] = DMAU 300 ng/mL, NaF (1.5 mg/mL) + Na2EDTA (3 mg/mL) tube, 60 min 4 °C
[8] = DMAU 300 ng/mL, NaF (5 mg/mL) + K2Oxalate (4 mg/mL) tube, 60 min 4 °C
[9] = DMAU 300 ng/mL, NaF (5 mg/mL) + K2Oxalate (4 mg/mL) tube, 60 min RT
[10] = DMAU 300 ng/mL, P800 tube, 30 min 4 °C
[11] = DMAU 300 ng/mL, P800 tube, 60 min 4 °C
[12] = DMAU 300 ng/mL, P800 tube, 60 min RT
[13] = DMAU 600 ng/mL, K2EDTA (1.8 mg/mL) tube, 30 min 4 °C
[14] = DMAU 600 ng/mL, K2EDTA (1.8 mg/mL) tube, 60 min 4 °C
[15] = DMAU 600 ng/mL, K2EDTA (1.8 mg/mL) tube, 60 min RT
[16] = DMAU 600 ng/mL, NaF (1.5 mg/mL) + Na2EDTA (3 mg/mL) tube, 30 min 4 °C
[17] = DMAU 600 ng/mL, NaF (1.5 mg/mL) + Na2EDTA (3 mg/mL) tube, 60 min 4 °C
[18] = DMAU 600 ng/mL, NaF (1.5 mg/mL) + Na2EDTA (3 mg/mL) tube, 60 min RT
[19] = DMAU 600 ng/mL, NaF (5 mg/mL) + K2Oxalate (4 mg/mL) tube, 30 min 4 °C
[20] = DMAU 600 ng/mL, NaF (5 mg/mL) + K2Oxalate (4 mg/mL) tube, 60 min 4 °C
[21] = DMAU 600 ng/mL, NaF (5 mg/mL) + K2Oxalate (4 mg/mL) tube, 60 min RT
[22] = DMAU 600 ng/mL, P800 tube, 30 min 4 °C
[23] = DMAU 600 ng/mL, P800 tube, 60 min 4 °C
[24] = DMAU 600 ng/mL, P800 tube, 60 min RT

## CCCCCCCCCCC(=O)O[C@H]1CC[C@H]2[C@H]3[C@H]([C@@H](C)C[C@]12C)[C@H]1CCC(=O)C=C1C[C@H]3C [DMAU, dimethandrolone undecanoate]
[1]; DMAU concentrations above 10 ng/mL
  Difference in DMA concentrations between plain and NaF‐EDTA tubes: 22%
[1]; DMAU concentrations below 10 ng/mL
  Mean difference in DMA concentrations between plain and NaF‐EDTA tubes: ~0%
Blood esterases; DMAU 125 ng/mL
  Reduction of conversion of DMAU to DMA in NaF tubes: 72%
  DMA level: 1.57 ng/mL
Blood esterases; DMAU 250 ng/mL
  Reduction of conversion of DMAU to DMA in NaF tubes: 61.3%
  DMA level: 2.79 ng/mL
Blood esterases; [3]
  % difference vs. Plain: −56.1%
  DMA: 1.4 ng/mL
Blood esterases; [4]
  % difference vs. Plain: −76.5%
  DMA: 1.4 ng/mL
Blood esterases; [5]
  % difference vs. Plain: +15.2%
  DMA: 9.7 ng/mL
Blood esterases; [6]
  % difference vs. Plain: −80.6%
  DMA: 0.6 ng/mL
Blood esterases; [7]
  % difference vs. Plain: −77.3%
  DMA: 1.3 ng/mL
Blood esterases; DMAU 300 ng/mL, NaF (5 mg/mL) + K2Oxalate (4 mg/mL) tube, 30 min 4 °C
  DMA: LLOQ
Blood esterases; [8]
  % difference vs. Plain: −82.2%
  DMA: 1 ng/mL
Blood esterases; [9]
  % difference vs. Plain: −31.9%
  DMA: 5.7 ng/mL
Blood esterases; [10]
  % difference vs. Plain: −78.1%
  DMA: 0.7 ng/mL
Blood esterases; [11]
  % difference vs. Plain: −84.2%
  DMA: 0.9 ng/mL
Blood esterases; [12]
  % difference vs. Plain: −20.6%
  DMA: 6.7 ng/mL
Blood esterases; DMAU 300 ng/mL, Plain tube, 30 min 4 °C
  DMA: 3.3 ng/mL
Blood esterases; DMAU 300 ng/mL, Plain tube, 60 min 4 °C
  DMA: 5.9 ng/mL
Blood esterases; DMAU 300 ng/mL, Plain tube, 60 min RT
  DMA: 8.4 ng/mL
Blood esterases; DMAU 500 ng/mL
  Reduction of conversion of DMAU to DMA in NaF tubes: 54.3%
  DMA level: 5.54 ng/mL
Blood esterases; [13]
  % difference vs. Plain: −17.1%
  DMA: 1.2 ng/mL
Blood esterases; [14]
  % difference vs. Plain: −46.4%
  DMA: 2.3 ng/mL
Blood esterases; [15]
  % difference vs. Plain: +13.4%
  DMA: 16.5 ng/mL
Blood esterases; [16]
  % difference vs. Plain: −30.0%
  DMA: 1 ng/mL
Blood esterases; [17]
  % difference vs. Plain: −43.5%
  DMA: 2.4 ng/mL
Blood esterases; [18]
  % difference vs. Plain: −29.4%
  DMA: 10.2 ng/mL
Blood esterases; [19]
  % difference vs. Plain: −38.7%
  DMA: 0.9 ng/mL
Blood esterases; [20]
  % difference vs. Plain: −72.7%
  DMA: 1.2 ng/mL
Blood esterases; [21]
  % difference vs. Plain: −34.1%
  DMA: 9.6 ng/mL
Blood esterases; [22]
  % difference vs. Plain: −42.5%
  DMA: 0.9 ng/mL
Blood esterases; [23]
  % difference vs. Plain: −67.1%
  DMA: 1.4 ng/mL
Blood esterases; [24]
  % difference vs. Plain: −25.9%
  DMA: 10.8 ng/mL
Blood esterases; DMAU 600 ng/mL, Plain tube, 30 min 4 °C
  DMA: 1.5 ng/mL
Blood esterases; DMAU 600 ng/mL, Plain tube, 60 min 4 °C
  DMA: 4.3 ng/mL
Blood esterases; DMAU 600 ng/mL, Plain tube, 60 min RT
  DMA: 14.5 ng/mL
Blood esterases; DMAU 1000 ng/mL
  Reduction of conversion of DMAU to DMA in NaF tubes: 48.8%
  DMA level: 8.82 ng/mL
Blood esterases; increasing amounts of DMAU added to blood
  Reduction of overestimation of DMA by collecting blood into NaF tubes: 30–85%
[2]
  Conversion of DMAU to DMA in serum: no conversion
